# Assay results published in ChEMBL document CHEMBL4808222, “Design and Synthesis of Novel Spiro Derivatives as Potent and Reversible Monoacylglycerol Lipase (MAGL) Inhibitors: Bioisosteric Transformation from 3-Oxo-3,4-dihydro-2H-benzo[b][1,4]oxazin-6-yl Moiety” (J Med Chem, 2021).
# Columns and labels:
# [1] = Lipophilicity, logD of the compound at pH 7.4 by UPHLC analysis; type: physicochemical; conditions: buffer
# [2] = Drug uptake in C57BL/6J Jcl mouse assessed as plasma concentration at 10 mg/kg, po measured after 60 mins by LC-MS/MS analysis; type: ADME, organism-based; conditions: read-out: Drug uptake
# Outline: (§1)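 Male C57BL/6J Jcl mice, 8 weeks old, given a single oral dose as a suspension in 0.5% methylcellulose at 10 mL/kg. Plasma and brain hemispheres collected 60 min post-dose (n = 4 per group). Levels measured by LC/MS/MS.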
# [3] = Drug uptake in C57BL/6J Jcl mouse assessed as brain concentration at 0.3 mg/kg, po measured after 60 mins by LC-MS/MS analysis; type: ADME, organism-based; conditions: read-out: Drug uptake; outline: as §1
# [4] = Aqueous solubility of the compound in pH 6.8 JP2 fluid measured after 18 hrs by shake flask method based UHPLC analysis; type: physicochemical
# [5] = Drug uptake in C57BL/6J Jcl mouse assessed as brain concentration at 0.1 mg/kg, po measured after 60 mins by LC-MS/MS analysis; type: ADME, organism-based; conditions: read-out: Drug uptake; outline: as §1
# [6] = Drug uptake in C57BL/6J Jcl mouse assessed as plasma concentration at 0.3 mg/kg, po measured after 60 mins by LC-MS/MS analysis; type: ADME, organism-based; conditions: read-out: Drug uptake; outline: as §1
# [7] = Drug uptake in C57BL/6J Jcl mouse assessed as brain concentration at 3 mg/kg, po measured after 60 mins by LC-MS/MS analysis; type: ADME, organism-based; conditions: read-out: Drug uptake; outline: as §1
# [8] = Drug uptake in C57BL/6J Jcl mouse assessed as plasma concentration at 3 mg/kg, po measured after 60 mins by LC-MS/MS analysis; type: ADME, organism-based; conditions: read-out: Drug uptake; outline: as §1
# [9] = Drug uptake in C57BL/6J Jcl mouse assessed as brain concentration at 10 mg/kg, po measured after 60 mins by LC-MS/MS analysis; type: ADME, organism-based; conditions: read-out: Drug uptake; outline: as §1
# [10] = Drug uptake in C57BL/6J Jcl mouse assessed as brain concentration at 1 mg/kg, po measured after 60 mins by LC-MS/MS analysis; type: ADME, organism-based; conditions: read-out: Drug uptake; outline: as §1
# [11] = Drug uptake in C57BL/6J Jcl mouse assessed as plasma concentration at 0.1 mg/kg, po measured after 60 mins by LC-MS/MS analysis; type: ADME, organism-based; conditions: read-out: Drug uptake; outline: as §1
# [12] = Drug uptake in C57BL/6J Jcl mouse assessed as plasma concentration at 1 mg/kg, po measured after 60 mins by LC-MS/MS analysis; type: ADME, organism-based; conditions: read-out: Drug uptake; outline: as §1
SMILES,logD [1],also measured
O=C1CC[C@H](CCC(=O)N2CCC(COc3ccc(F)cc3Cl)CC2)N1,2.7,–
O=C1CCC(CCC(=O)N2CCC(COc3ccc(F)cc3Cl)CC2)N1 (stereo unspecified),3,–
O=C1N[C@]2(CO1)C[C@H](C(=O)N1CC(OCc3ccc(Cl)cc3Cl)C1)C2,2.5,–
CCC(Oc1ccc(F)cc1Cl)C1CCN(C(=O)[C@H]2C[C@]3(COC(=O)N3)C2)CC1 (stereo partly specified),3.1,–
O=C1CCC2(CCCN(C(=O)N3CCC(COc4ccc(F)cc4Cl)CC3)C2)N1 (stereo unspecified),3.1,–
O=C1N[C@]2(CO1)C[C@H](C(=O)N1CC(OCc3ccc(C(F)(F)F)c(C(F)(F)F)c3)C1)C2,2.5,–
CC(Oc1ccc(F)cc1Cl)C1CCN(C(=O)[C@H]2C[C@]3(COC(=O)N3)C2)CC1 (stereo partly specified),2.8,–
Cc1ccc(COC2CN(C(=O)[C@H]3C[C@]4(COC(=O)N4)C3)C2)cc1Cl,2.3,concentration at 1 h [2]: 1520 ng/mL; concentration at 1 h [3]: 99 ng/g; solubility thermodynamic at 18 h [4]: 330 µg/mL; concentration at 1 h [5]: 31 ng/g; concentration at 1 h [6]: 62 ng/mL; concentration at 1 h [7]: 322 ng/g; concentration at 1 h [8]: 457 ng/mL; concentration at 1 h [9]: 711 ng/g; concentration at 1 h [10]: 169 ng/g; concentration at 1 h [11]: 17 ng/mL; concentration at 1 h [12]: 163 ng/mL
O=C1N[C@]2(CO1)C[C@H](C(=O)N1CC(OCc3ccc(C(F)(F)F)c(Cl)c3)C1)C2,2.4,–
Cc1cc(COC2CN(C(=O)[C@H]3C[C@]4(COC(=O)N4)C3)C2)ccc1Cl,2.4,–

# Second part, led by results:
logD [1],SMILES,also measured
2.6,O=C1N[C@]2(CO1)C[C@H](C(=O)N1CCC(COc3ccc(F)cc3Cl)CC1)C2,–
3,O=C1COc2ncc(C(=O)N3CCC(COc4ccc(F)cc4Cl)CC3)cc2N1,–
2.7,O=C1COCC(CCC(=O)N2CCC(COc3ccc(F)cc3Cl)CC2)N1 (stereo unspecified),–
2.7,O=C1CCC(COC(=O)N2CCC(COc3ccc(F)cc3Cl)CC2)N1 (stereo unspecified),–
2.7,O=C1CC[C@@H](CCC(=O)N2CCC(COc3ccc(F)cc3Cl)CC2)N1,–
